One may read the MIC as the lowest concentration found to suppress growth. Lower therefore signals greater potency.

Drawing on ChEMBL document CHEMBL3734701, “Synthesis and antibacterial activity of 4″-O-(trans-β-arylacrylamido)carbamoyl azithromycin analogs” (2015), this text covers Ratio and MIC for 4 compounds.

Values after ≈ are worked out from the molar mass of the structure shown.

What all share (type): functional
The test system of assay [1] is Streptococcus pneumoniae. Nature of the assay: Potency index, ratio of AZM MIC to test compound MIC for erythromycin-resistant Streptococcus pneumoniae B1 expressing ermB gene.
Assay [2] has as its system Staphylococcus aureus. As to the kind of experiment: Antibacterial activity against methicillin-susceptible Staphylococcus aureus ATCC 29213 by broth microdilution method. The method in brief: (§1)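 MICs measured in vitro by broth microdilution following NCCL recommendations, against a Gram-positive panel of sensitive and resistant strains. Azithromycin and clarithromycin were tested alongside as references.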
For orientation: Broth dilution looks for growth in wells or tubes with falling amounts of substance.

The test system of assay [3] is Streptococcus pneumoniae. Nature of the assay: Potency index, ratio of EMA MIC to test compound MIC for erythromycin-resistant Streptococcus pneumoniae B1 expressing ermB gene.
The subject of assay [4] is Streptococcus pyogenes. As to the kind of experiment: Antibacterial activity against clinically isolated erythromycin-susceptible Streptococcus pyogenes S2 by broth microdilution method. In short, it runs like this: (§2)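 Broth microdilution MIC following the NCCL-recommended method. Panel of sensitive and resistant Gram-positive strains: S. pyogenes S2 (erythromycin-susceptible clinical isolate), S. aureus ATCC25923 and S. pneumoniae ATCC49619 (erythromycin-susceptible). Azithromycin and clarithromycin were run alongside as references.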

Assay [5] has as its system Staphylococcus aureus. Nature of the assay: Antibacterial activity against erythromycin-susceptible Staphylococcus aureus ATCC 25923 by broth microdilution method. The method in brief: as §2
The subject of assay [6] is Streptococcus pneumoniae. Nature of the assay: Antibacterial activity against erythromycin-resistant Streptococcus pneumoniae B1 expressing ermB gene by broth microdilution method. In short, it runs like this: as §1
Assay [7] has as its system Staphylococcus aureus. Nature of the assay: Antibacterial activity against clinically isolated penicillin-resistant Staphylococcus aureus by broth microdilution method. In short, it runs like this: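 Clinical penicillin-resistant S. aureus isolate, not further characterized, tested in a Gram-positive panel. MIC was measured by broth microdilution following NCCL recommendations, with azithromycin and clarithromycin as references.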

The test system of assay [8] is Streptococcus pyogenes. Nature of the assay: Antibacterial activity against clinically isolated erythromycin-resistant Streptococcus pyogenes R2 by broth microdilution method. The method in brief:
as §1

In assay [9] the test system is Streptococcus pneumoniae. Nature of the assay: Antibacterial activity against erythromycin-resistant Streptococcus pneumoniae AB11 expressing ermB and mefA genes by broth microdilution method. In short, it runs like this: as §1
Assay [10] relates to Streptococcus pneumoniae. As to the kind of experiment: Antibacterial activity against erythromycin-resistant Streptococcus pneumoniae A22072 expressing mefA gene by broth microdilution method. The method in brief: as §1
The test system of assay [11] is Streptococcus pneumoniae. As to the kind of experiment: Antibacterial activity against erythromycin-susceptible Streptococcus pneumoniae ATCC 49619 by broth microdilution method. The method in brief: as §2
The test system of assay [12] is Streptococcus pyogenes. As to the kind of experiment: Potency index, ratio of EMA MIC to test compound MIC for clinically isolated erythromycin-resistant Streptococcus pyogenes R2.
Assay [13] deals with Streptococcus pyogenes. As to the kind of experiment: Potency index, ratio of AZM MIC to test compound MIC for clinically isolated erythromycin-resistant Streptococcus pyogenes R2.
Assay [14] deals with Streptococcus pneumoniae. Nature of the assay: Potency index, ratio of AZM MIC to test compound MIC for erythromycin-resistant Streptococcus pneumoniae A22072 expressing mefA gene.
Assay [15] relates to Streptococcus pneumoniae. Nature of the assay: Potency index, ratio of EMA MIC to test compound MIC for erythromycin-resistant Streptococcus pneumoniae A22072 expressing mefA gene.

Turning to `CC[C@@H]1OC(=O)[C@H](C)[C@@H](O[C@H]2C[C@@](C)(OC)[C@@H](OC(=O)NNC(=O)/C=C/c3cccs3)[C@H](C)O2)[C@@H](C)[C@@H](O[C@@H]2O[C@H](C)C[C@H](N(C)C)[C@H]2O)[C@](C)(O)C[C@@H](C)CN(C)[C@H](C)[C@@H](OC(=O)NCc2ccc(OC)cc2)[C@]1(C)O`, the Ratio in the assay with Streptococcus pneumoniae [1] and in the assay with Streptococcus pneumoniae [3] was 256 in each case. Besides, the MIC turned out to be 1 µg/mL (≈ 0.904 µM) in the assay on Staphylococcus aureus [2]; 0.25 µg/mL (≈ 0.226 µM) against Streptococcus pyogenes [4]; 0.5 µg/mL (≈ 0.452 µM) against Staphylococcus aureus [5]; 0.5 µg/mL (≈ 0.452 µM) with Streptococcus pneumoniae [6]; 2 µg/mL (≈ 1.81 µM) against Staphylococcus aureus [7]; 32 µg/mL (≈ 28.9 µM) against Streptococcus pyogenes [8]. Also, the MIC was determined as 1 µg/mL (≈ 0.904 µM) in the assay with Streptococcus pneumoniae [9], 0.03 µg/mL (≈ 0.0271 µM) in the assay with Streptococcus pneumoniae [10] and 0.25 µg/mL (≈ 0.226 µM) in the assay on Streptococcus pneumoniae [11].

Turning to `CC[C@H]1OC(=O)[C@@H](C)[C@H](O[C@@H]2C[C@](C)(OC)[C@H](OC(=O)NNC(=O)/C=C/c3ccc(Cl)cc3)[C@@H](C)O2)[C@H](C)[C@H](O[C@H]2O[C@@H](C)C[C@@H](N(C)C)[C@@H]2O)[C@@](C)(O)C[C@H](C)CN(C)[C@@H](C)[C@H](OC(=O)NCc2ccc(OC)cc2)[C@@]1(C)O`, the Ratio in the assay with Streptococcus pneumoniae [1] turned out to be 512; with Streptococcus pyogenes [12] it was 32; with Streptococcus pneumoniae [3], 512; with Streptococcus pyogenes [13] it was 32. Also, the MIC against Staphylococcus aureus [2] was 2 µg/mL (≈ 1.76 µM); with Streptococcus pyogenes [4] it was 0.5 µg/mL (≈ 0.441 µM); with Staphylococcus aureus [5] it was 0.5 µg/mL (≈ 0.441 µM); with Streptococcus pneumoniae [6], 0.25 µg/mL (≈ 0.22 µM); against Staphylococcus aureus [7], 2 µg/mL (≈ 1.76 µM); in the assay with Streptococcus pyogenes [8], 4 µg/mL (≈ 3.52 µM). The MIC worked out at 1 µg/mL (≈ 0.881 µM) in the assay on Streptococcus pneumoniae [9], 0.12 µg/mL (≈ 0.106 µM) against Streptococcus pneumoniae [10] and 0.5 µg/mL (≈ 0.441 µM) against Streptococcus pneumoniae [11].

Turning to `CC[C@H]1OC(=O)[C@@H](C)[C@H](O[C@H]2C[C@@](C)(OC)[C@@H](OC(=O)NNC(=O)/C=C/c3cccs3)[C@H](C)O2)[C@@H](C)[C@H](O[C@H]2O[C@@H](C)C[C@@H](N(C)C)[C@@H]2O)[C@@](C)(O)C[C@H](C)CN(C)[C@@H](C)[C@@H]2OC(=O)O[C@@]12C`, the MIC with Staphylococcus aureus [2] was 64 µg/mL (≈ 66 µM); in the assay on Streptococcus pyogenes [4] it was 0.25 µg/mL (≈ 0.258 µM); against Staphylococcus aureus [5] it was 32 µg/mL (≈ 33 µM); in the assay with Streptococcus pneumoniae [6], 2 µg/mL (≈ 2.06 µM); with Staphylococcus aureus [7], 64 µg/mL (≈ 66 µM); in the assay with Streptococcus pyogenes [8], at least 128 µg/mL. In addition, the MIC against Streptococcus pneumoniae [9] turned out to be 4 µg/mL (≈ 4.13 µM); against Streptococcus pneumoniae [10] it was 0.015 µg/mL (≈ 0.0155 µM); against Streptococcus pneumoniae [11], 8 µg/mL (≈ 8.25 µM). Moreover, the Ratio was 256 in the assay with Streptococcus pneumoniae [14] and 512 in the assay with Streptococcus pneumoniae [15].

Turning to `CC[C@H]1OC(=O)[C@@H](C)[C@H](O[C@@H]2C[C@](C)(OC)[C@H](OC(=O)NNC(=O)/C=C/c3ccc(Br)cc3)[C@@H](C)O2)[C@H](C)[C@H](O[C@H]2O[C@@H](C)C[C@@H](N(C)C)[C@@H]2O)[C@@](C)(O)C[C@H](C)CN(C)[C@@H](C)[C@H](OC(=O)NCc2ccc(OC)cc2)[C@@]1(C)O`, the Ratio in the assay with Streptococcus pneumoniae [1] and with Streptococcus pneumoniae [3] was 256 throughout. Besides, the MIC against Staphylococcus aureus [2] is 2 µg/mL (≈ 1.7 µM); against Streptococcus pyogenes [4], 0.5 µg/mL (≈ 0.424 µM); in the assay with Staphylococcus aureus [5], 1 µg/mL (≈ 0.848 µM); with Streptococcus pneumoniae [6], 0.5 µg/mL (≈ 0.424 µM); with Staphylococcus aureus [7], 2 µg/mL (≈ 1.7 µM); in the assay on Streptococcus pyogenes [8] it was 16 µg/mL (≈ 13.6 µM). Also, the MIC against Streptococcus pneumoniae [9] was 1 µg/mL (≈ 0.848 µM); with Streptococcus pneumoniae [10] it was 0.25 µg/mL (≈ 0.212 µM); in the assay on Streptococcus pneumoniae [11], 0.25 µg/mL (≈ 0.212 µM).
